# A selection: hits, their analogues and other compounds. The true share with any hit is near 3.7%.
# KCNQ1 pot: potentiates or activates the human KCNQ1 potassium channel | CHO-K1 KCNQ1, thallium flux FluxOR fluorescence; hits give high values | P51787 | B-score at 10 µM | 310,000 tested, 0.35% active;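 active = fluorescence ratio B-score, a plate-corrected score, at least three library SD, with initial intensity B-score within 5 SD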
# Target sequence (P51787 whole entry, looked up): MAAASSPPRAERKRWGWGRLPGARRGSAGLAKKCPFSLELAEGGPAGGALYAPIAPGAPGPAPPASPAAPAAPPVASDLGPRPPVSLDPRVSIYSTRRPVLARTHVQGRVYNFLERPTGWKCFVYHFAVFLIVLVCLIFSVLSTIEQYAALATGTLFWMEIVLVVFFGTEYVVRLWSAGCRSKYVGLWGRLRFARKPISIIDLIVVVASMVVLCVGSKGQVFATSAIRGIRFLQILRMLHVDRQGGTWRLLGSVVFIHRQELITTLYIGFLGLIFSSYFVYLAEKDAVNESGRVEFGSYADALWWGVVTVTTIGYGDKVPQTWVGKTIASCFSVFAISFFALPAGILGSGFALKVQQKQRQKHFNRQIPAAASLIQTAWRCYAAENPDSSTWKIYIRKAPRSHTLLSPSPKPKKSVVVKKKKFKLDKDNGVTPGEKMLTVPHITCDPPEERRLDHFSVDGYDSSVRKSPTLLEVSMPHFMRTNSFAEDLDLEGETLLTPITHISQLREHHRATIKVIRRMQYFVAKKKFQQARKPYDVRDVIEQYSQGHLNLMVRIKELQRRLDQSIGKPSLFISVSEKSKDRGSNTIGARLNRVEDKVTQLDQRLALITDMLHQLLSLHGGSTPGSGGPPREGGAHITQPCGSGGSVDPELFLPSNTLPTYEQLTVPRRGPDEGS
#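 assay system = KCNQ1-transfected CHO-K1 cells | medium = assay buffer with matched DMSO | probe or stimulus = depolarizing K+/Tl+ stimulus, K2SO4 and Tl2SO4 each 12.5 mM in 5x stock | dosing = single dose | incubation = dye 90 min, compound 20 min, room temperature | detection = kinetic FluxOR fluorescence, 10 s baseline plus 110 s post-stimulus | evaluation = ratio B score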
# Kir21 block: inhibitors of mouse Kir2.1 inward-rectifier potassium channel | P35561 | B-score at 10 µM | 310,000 tested, 0.85% active | HEK293-Kir2.1, FluxOR thallium flux fluorescence; hits give low values;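 active = fluorescence ratio B-score at or below minus 3 SD of library scores, with starting-brightness B-score within 2 SD, cut at about -4.2 in these data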;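 note: channel flux triggered by added potassium and thallium sulfate stimulus; B-score of peak minus minimum fluorescence over baseline after thallium stimulus; more negative B-score means stronger Kir2.1 block with less thallium influx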
# KCNK9 inh: blocks the human KCNK9 two-pore domain potassium channel. HEK293 KCNK9, FluxOR thallium flux fluorescence; hits give low values. 310,000 tested, 1.2% active. Q9NPC2. B-score at 10 µM;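 active = ratio B-score over 3 SD below the library mean, with starting fluorescence within 5 SD of its mean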;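 note: negative B-score means less thallium flux so channel inhibition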
# hERG rescue: hERG (human) protection from proarrhythmic block | CHO-hERG, FluxOR thallium flux, dofetilide IC70 present | activation (rescue from dofetilide block), less the hit threshold, % at 10 µM | 310,000 tested, 0.51% active;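 active = activation above the mean of controls blocked by dofetilide plus 5 SD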;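 note: thallium influx through hERG after potassium depolarization seen as dye fluorescence rise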
# KCNK3 inh: human KCNK3 channel inhibition, primary screen; CHO-KCNK3 thallium flux, FluxOR fluorescence; hits give low values; O14649; B-score at 10 µM; 340,000 tested, 0.84% active;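 active = B-score under library mean minus 4 SD, starting fluorescence ratio at most library mean plus 5 SD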;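 note: more negative B-score means stronger inhibition of thallium flux through KCNK3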
# KCNQ1 inh: inhibitors of human KCNQ1 potassium channel; CHO-K1 KCNQ1, FluxOR thallium flux fluorescence; hits give high values; B-score at 10 µM; 310,000 tested, 1.3% active; AID 2642;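 active = compounds whose thallium flux B-score, printed positive for inhibition, exceeds three library SD while starting fluorescence stays within three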;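 note: channel opened by potassium depolarization with thallium stimulus after 20 min compound exposure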
# KCNK9 inh conf: confirmation of human KCNK9 potassium channel inhibitors. inhibition, % at 10 µM. 4,900 tested, 43% active. HEK293 KCNK9 cells, FluxOR thallium flux fluorescence. shares compounds with KCNK9 inh;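 active = thallium signal inhibited by more than 5 SD of the compound-free buffer control wells, on both duplicate plates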;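 note: 0% = assay buffer control wells without compound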
# Kir21 sel: mouse Kir2.1 off-target activity of KCNK9 modulators; shares compounds with KCNK9 inh; Kir2.1 cells, FluxOR thallium flux fluorescence; inhibition, % at 10 µM; 4,900 tested, 4% active; AID 492993;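 active = thallium signal drop more than 5 SD beyond the mean of the no-compound control wells, seen in both duplicate plates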;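 note: signal is fluorescence rise after thallium addition divided by baseline fluorescence; plate controls were assay buffer only for no effect and full block by chlorpromazine control for full effect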
# KCNK9 uninduced: second counter-screen for KCNK9 modulators: effect in non-induced cells. shares compounds with KCNK9 inh. 4,900 tested, 40% active. inhibition, % at 10 µM. non-induced KCNK9-HEK293, FluxOR thallium flux;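 active = thallium signal drop beyond 5 SD of the untreated control mean, on both duplicate plates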;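 note: plate controls were buffer only IC0 wells for no effect and SID17386958 at its maximal inhibitory level for full effect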
# Starred values were filed as active, the others as inactive; i = inactive; / = not tested or not shown.
SMILES,KCNQ1 pot,Kir21 block,KCNK9 inh,hERG rescue,KCNK3 inh,KCNQ1 inh,KCNK9 inh conf,Kir21 sel,KCNK9 uninduced
CC1CCN(Cc2c(C(=O)N/N=C/c3ccc(C(C)(C)C)cc3)nnn2-c2nonc2N)CC1,i,0.02,i,-9,i,i,i,i,i
CCc1nnc(NC(=O)CSc2nnc(-c3ccccc3OC)n2-c2ccc(C)cc2)s1,i,0,i,-4,i,i,/,/,/
CCCC[C@@H]1C=C(C(=O)O)[C@H](c2ccc(Cl)cc2)N1S(=O)(=O)c1ccc(C)cc1,/,/,/,/,i,/,/,/,/
CCOC(=O)c1ccccc1NC(=O)c1cn(-c2ccc(OC)cc2)c(=O)c2ccccc12,i,0.45,-9.3*,-6,i,i,26%*,i,i
COc1ccccc1NC(=O)CSc1nnc(-c2ccoc2C)n1C,i,0.39,i,-5,i,i,/,/,/
O=C1OC(CCl)CN1Cc1ccc([N+](=O)[O-])cc1 (stereo not drawn),i,-0.12,i,-5,i,i,/,/,/
Cc1cc(C)c(S(=O)(=O)c2ccccc2)c(OC(=O)c2c(F)cccc2F)n1,i,-3.2,i,-6,i,i,/,/,/
COc1cccc2c1-c1c(C(=O)O)cccc1C2=O,i,-1.4,i,-9,i,i,i,i,i
Cc1ccc(C(C)C)c(OCCNCCc2ccccc2)c1,i,-9.9*,i,-18,i,i,i,50%*,i
CCOC(=O)CSc1nc2c(sc(=S)n2-c2ccccc2OC)c(=O)n1Cc1ccco1,i,1.2,-9.1*,-11,i,i,i,i,36%*
CCOC(=O)C1CCCN(C(=O)c2ccc(Cl)c(S(=O)(=O)N3CCCCCC3)c2)C1 (stereo not drawn),i,-1.2,i,-12,i,i,i,i,i
COc1ccc(OC)c(NC(=O)NNC(=O)COc2ccc([N+](=O)[O-])cc2)c1,i,-0.27,i,-1,i,i,/,/,/
CCc1cc2c(SCC(=O)N3CCCC3=O)ncnc2s1,/,/,/,/,i,/,/,/,/
CSc1ccccc1NC(=O)CSCc1ccc(C)cc1,i,-5.1*,i,-8,i,i,i,i,i
Cc1oc(-c2cccc(C(F)(F)F)c2)nc1CN1CCN(c2ccccn2)CC1,i,-0.13,i,-18,i,i,i,i,i
CC(=O)c1ccc(S(=O)(=O)Nc2cc3c(cc2C(C)=O)OCO3)cc1,i,-1,i,-5,i,i,/,/,/
CCOC(=O)c1oc2ccccc2c1NC(=O)c1ccc2c(c1)OCO2,i,-2.4,i,-11,i,i,/,/,/
CCN(CC)CCNC(Cc1ccccc1)c1cccc(OC)c1 (stereo not drawn),/,/,/,/,i,/,/,/,/
Cc1ccc(C)c(OCCC(=O)OCC(=O)Nc2ccc(C)c(S(=O)(=O)N3CCCCC3)c2)c1,i,1.1,-11*,-9,i,i,i,i,29%*
Cn1ccnc1SCC(=O)n1c2c(c3ccccc31)CCCC2,i,0.01,i,-5,i,i,i,i,i
Cc1ccccc1CC1(CO)CCCN(C(=O)CCN2CCCO2)C1 (stereo not drawn),i,-0.49,i,-6,i,i,/,/,/
CC(C)CNC(=O)c1ccccc1C(=O)NC1(C(=O)NCC(C)C)CCCC1,/,/,/,/,i,/,/,/,/
Cc1noc(NC(=O)c2ccc(Cl)cc2)c1Cl,i,0.05,i,-5,i,i,/,/,/
CCOC(=O)N/N=C/c1c(C)c(C(=O)c2ccc(F)cc2)n2ccccc12,i,-0.04,-11*,-12,i,i,i,i,i
CCC(C)N(C(=O)Cn1nnc(-c2ccc(Cl)cc2)n1)C1CCS(=O)(=O)C1 (stereo not drawn),i,-0.01,i,-4,i,i,/,/,/
SMILES,KCNQ1 pot,Kir21 block,KCNK9 inh,hERG rescue,KCNK3 inh,KCNQ1 inh,KCNK9 inh conf,Kir21 sel,KCNK9 uninduced
CC(NC(=O)c1ccco1)C(=O)OCC(=O)N1CCCCCC1 (stereo not drawn),/,/,/,/,i,/,/,/,/
COc1ccc(C(=O)NC(=S)Nc2cccc3ncccc23)cc1[N+](=O)[O-],i,0.24,i,-4,i,i,/,/,/
Cc1cc(OCC(=O)N(C(C)C)C(C)C)ccc1Cl,i,1,i,5.0*,i,i,i,i,i
O=c1c2ccccc2ncn1CCCSc1ccccc1,i,1.8,i,-10,i,i,i,i,30%*
O=C1c2ccccc2C(=O)N1Cc1ccco1,i,-0.3,i,-7,i,i,/,/,/
CCc1ccc(C2CC(=O)N3CN(c4ccccc4)CSC3=C2C#N)cc1 (stereo not drawn),i,-0.36,i,-2,i,i,/,/,/
COc1ccc(C)cc1NC(=O)C1CCCN(S(=O)(=O)c2cccnc2)C1 (stereo not drawn),i,0.04,i,-7,i,i,/,/,/
CC(NC(=S)NC(=O)c1cccs1)c1ccccc1 (stereo not drawn),/,/,/,/,i,/,/,/,/
O=C(CCCN1C(=O)c2ccccc2C1=O)Oc1ccc(F)cc1,i,0.43,i,-3,i,i,/,/,/
COCCN=c1scc(-c2cc(OC)ccc2OC)n1/N=C/c1c[nH]c2ccccc12,i,1.2,i,-14,i,i,i,i,i
NC(=O)C1CCN(CC(=O)NC(=O)NC2CCCC2)CC1,i,0.69,i,-14,i,i,/,/,/
c1ccc(CN2CCC(Nc3nc(-c4ccccc4)nc4ccccc34)CC2)cc1,i,-0.31,i,-19,i,i,/,/,/
OCCN1CCOCCOc2ccccc2OCCOCC1,i,-0.17,i,-5,i,i,/,/,/
Cc1ccc(C(=O)N2N=C(c3ccccc3)CC2(O)C(F)(F)F)o1 (stereo not drawn),i,1,-11*,-13,i,i,55%*,i,32%*
CNC[C@@H]1Oc2ccc(NS(=O)(=O)c3ccc(OC)cc3)cc2CC(=O)N([C@H](C)CO)C[C@@H]1C,/,/,/,/,i,/,/,/,/
CCOC(=O)COc1cc(-n2c(=S)[nH]c3cc(OC)c(OC)cc3c2=O)c(Cl)cc1Cl,16*,0.52,-13*,-6,i,i,54%*,i,i

# Source: PubChem
